According to ChEMBL document CHEMBL2157980, “Discovery of SCH 900229, a Potent Presenilin 1 Selective γ-Secretase Inhibitor for the Treatment of Alzheimer's Disease” (ACS Med Chem Lett, 2012):
pIC50: −log10 of the molar value. One block for each molecule: values may come before it. The source made the active and inactive calls. No cut-off for these calls is given here.

Assays:
Presenilin-1 [1] = molecular target: T1, Presenilin-1 (Homo sapiens, UniProt P49768); test: Inhibition of PS1 gamma-secretase assessed as reduction of amyloid beta-40 production by membrane based assay
Method in brief: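 Aβ40 production was measured in a membrane-based assay. IC50 was the average of at least two measurements, with standard deviation 20%.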

[2] = Selectivity ratio of IC50 for PS2 gamma-secretase to IC50 for PS1 gamma-secretase
Method in brief: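 Inhibitors were tested against reconstituted γ-secretase complexes containing PS1 or PS2. The result is expressed as the PS2/PS1 ratio of IC50 values.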

Presenilin-2 = Presenilin-2 (Homo sapiens, UniProt P49810); test: Inhibition of PS2 gamma-secretase expressed in HEK cells harboring Awe-Lon gene assessed as reduction of amyloid beta-42 production; type: cell-based, HEK293
Mus musculus [3] = test: Antialzheimer activity in B6C3F1 mouse assessed as reduction of amyloid beta-40 level in plasma at 30 mg/kg, po after 3 hrs; type: functional; set-up: scale not given: the % may be the effect or the level left
Method in brief: (§1)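 B6C3F1 mice were dosed orally at 10 or 30 mg/kg. Aβ40 in plasma and cortex was measured 3 h after dosing and expressed as % change, with lowering shown as negative.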

Presenilin-1 [4] = molecular target: T1, Presenilin-1; test: Inhibition of PS1 gamma-secretase expressed in HEK cells harboring Awe-Lon gene assessed as reduction of amyloid beta-40 production; type: cell-based, HEK293
Method in brief: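 Cell-based Aβ40 production assay in HEK293 cells carrying APP Awe-Lon. IC50 was the average of at least two determinations, with standard deviation 20%.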

Mus musculus [5] = test: Antialzheimer activity in B6C3F1 mouse assessed as reduction of amyloid beta-40 level in cortex at 30 mg/kg, po after 3 hrs; type: functional; set-up: scale not given: the % may be the effect or the level left; method in brief: as §1
[6] = Volume of distribution at steady state in rat at 5 mg/kg, iv administered with 20% HPbetaCD; type: ADME, organism-based; set-up: dose 5 mg/kg, route intravenous; conditions: in vivo, read-out: Vdss
Method in brief: (§2)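 CL and Vd(ss) came from iv administration at 5 mg/kg in rat and 2.5 mg/kg each in monkey and dog. Values are averages of three animals per species.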

[7] = Cmax in dog at 5 mg/kg, po administered with 0.4% HPMC; conditions: in vivo
[8] = Tmax in monkey at 5 mg/kg, po administered with 0.4% HPMC; conditions: rhesus monkey, in vivo
Mus musculus [9] = test: Antialzheimer activity in po dosed transgenic CRND8 mouse assessed as decrease of amyloid beta-40 level in cortex after 3 hrs; type: functional
Method in brief: (§3)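 CRND8 mice received a single acute oral dose. Plasma and cortical Aβ40 were measured at the 3 h time point, and ED50 was derived from the dose response.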

[10] = Oral bioavailability in dog at 5 mg/kg administered with 0.4% HPMC; conditions: in vivo
[11] = Cmax in rat at 10 mg/kg, po administered with 0.4% HPMC; type: ADME, organism-based; set-up: dose 10 mg/kg, route oral; conditions: in vivo
Method in brief: (§4)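 Rats (n = 3) were dosed orally at 10 mg/kg in either 20% HPβCD or 0.4% HPMC. AUC(0−∞), Cmax, Tmax and T1/2 were taken from the oral profile, with averaged values. Bioavailability (F) was referenced to iv dosing at 5 mg/kg.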

Mus musculus [12] = test: Antialzheimer activity in po dosed transgenic CRND8 mouse assessed as decrease of amyloid beta-40 level in plasma administered bid for 6 days; type: functional; conditions: 144 h
Method in brief: (§5)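 In a subchronic study, CRND8 mice were dosed orally BID for 6 days. Aβ40 lowering in plasma and cortex was measured, and ED50 was derived.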

[13] = AUC (0 to infinity) in rat at 10 mg/kg, po administered with 0.4% HPMC; type: ADME, organism-based; set-up: time infinity, dose 10 mg/kg, route oral; conditions: plasma; method in brief: as §4
[14] = AUC (0 to infinity) in monkey at 5 mg/kg, po administered with 0.4% HPMC; conditions: rhesus monkey, plasma
[15] = Tmax in dog at 5 mg/kg, po administered with 0.4% HPMC; conditions: in vivo
[16] = Half life in monkey at 5 mg/kg, po administered with 0.4% HPMC; conditions: rhesus monkey, in vivo
[17] = Half life in rat at 10 mg/kg, po administered with 20% HPbetaCD; type: ADME, organism-based; set-up: dose 10 mg/kg, route oral; conditions: in vivo; method in brief: as §4
[18] = Tmax in rat at 10 mg/kg, po administered with 0.4% HPMC; type: ADME, organism-based; set-up: dose 10 mg/kg, route oral; conditions: in vivo; method in brief: as §4
[19] = Clearance in rat at 5 mg/kg, iv administered with 20% HPbetaCD; type: ADME, organism-based; set-up: dose 5 mg/kg, route intravenous; conditions: in vivo; method in brief: as §2
Canis familiaris [20] = organism: Canis familiaris; test: Antialzheimer activity in dog assessed as decrease of amyloid beta-40 level in plasma; type: functional, organism-based; conditions: Canis lupus familiaris
Mus musculus [21] = test: Antialzheimer activity in po dosed transgenic CRND8 mouse assessed as decrease of amyloid beta-40 level in plasma after 3 hrs; type: functional; method in brief: as §3
[22] = Volume of distribution at steady state in dog at 2.5 mg/kg, iv administered with 0.4% HPMC; type: ADME, organism-based, Canis lupus familiaris; set-up: dose 2.5 mg/kg, route intravenous; conditions: in vivo, read-out: Vdss; method in brief: as §2
Mus musculus [23] = test: Toxicity in po dosed transgenic CRND8 mouse assessed as intestinal goblet cell hyperplasia administered bid for 6 days; type: organism-based; conditions: in vivo, 144 h
Method in brief: (§6)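 In the same subchronic design (oral BID dosing for 6 days in CRND8 mice), Notch-related effects were examined as thymus size reduction and intestinal goblet cell hyperplasia.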

[24] = Oral bioavailability in rat at 10 mg/kg administered with 20% HPbetaCD; type: ADME, organism-based; conditions: in vivo; method in brief: as §4
[25] = Volume of distribution at steady state in rat at 5 mg/kg, iv administered with 0.4% HPMC; type: ADME, organism-based; set-up: dose 5 mg/kg, route intravenous; conditions: in vivo, read-out: Vdss; method in brief: as §2
[26] = Half life in rat at 10 mg/kg, po administered with 0.4% HPMC; type: ADME, organism-based; set-up: dose 10 mg/kg, route oral; conditions: in vivo; method in brief: as §4
[27] = Cmax in monkey at 5 mg/kg, po administered with 0.4% HPMC; conditions: rhesus monkey, in vivo
Presenilin-1 [28] = molecular target: T1, Presenilin-1; test: Inhibition of PS1 gamma-secretase expressed in HEK cells harboring Awe-Lon gene assessed as notch cleavage; type: cell-based, HEK293
[29] = Oral bioavailability in monkey at 5 mg/kg administered with 0.4% HPMC; conditions: rhesus monkey, in vivo
Mus musculus [30] = test: Antialzheimer activity in po dosed transgenic CRND8 mouse assessed as decrease of amyloid beta-40 level in cortex administered bid for 6 days; type: functional; conditions: 144 h; method in brief: as §5
[31] = Clearance in rat at 5 mg/kg, iv administered with 0.4% HPMC; type: ADME, organism-based; set-up: dose 5 mg/kg, route intravenous; conditions: in vivo; method in brief: as §2
[32] = Half life in dog at 5 mg/kg, po administered with 0.4% HPMC; conditions: in vivo
[33] = AUC (0 to infinity) in rat at 10 mg/kg, po administered with 20% HPbetaCD; type: ADME, organism-based; set-up: time infinity, dose 10 mg/kg, route oral; conditions: plasma; method in brief: as §4
[34] = Clearance in dog at 2.5 mg/kg, iv administered with 0.4% HPMC; type: ADME, organism-based, Canis lupus familiaris; set-up: dose 2.5 mg/kg, route intravenous; conditions: in vivo; method in brief: as §2
[35] = AUC (0 to infinity) in dog at 5 mg/kg, po administered with 0.4% HPMC; conditions: plasma
[36] = Clearance in monkey at 2.5 mg/kg, iv administered with 0.4% HPMC; type: ADME, organism-based, Macaca mulatta; set-up: dose 2.5 mg/kg, route intravenous; conditions: rhesus monkey, in vivo; method in brief: as §2
Canis familiaris [37] = organism: Canis familiaris; test: Antialzheimer activity in dog assessed as decrease of amyloid beta-40 level in cortex; type: functional, organism-based; conditions: Canis lupus familiaris
[38] = Volume of distribution at steady state in monkey at 2.5 mg/kg, iv administered with 0.4% HPMC; type: ADME, organism-based, Macaca mulatta; set-up: dose 2.5 mg/kg, route intravenous; conditions: rhesus monkey, in vivo, read-out: Vdss; method in brief: as §2
[39] = Cmax in rat at 10 mg/kg, po administered with 20% HPbetaCD; type: ADME, organism-based; set-up: dose 10 mg/kg, route oral; conditions: in vivo; method in brief: as §4
Canis familiaris [40] = organism: Canis familiaris; test: Antialzheimer activity in dog assessed as decrease of amyloid beta-40 level in CSF; type: functional, organism-based; conditions: Canis lupus familiaris
[41] = Tmax in rat at 10 mg/kg, po administered with 20% HPbetaCD; type: ADME, organism-based; set-up: dose 10 mg/kg, route oral; conditions: in vivo; method in brief: as §4
Mus musculus [42] = test: Toxicity in po dosed transgenic CRND8 mouse assessed as reduction in thymus size administered bid for 6 days; type: organism-based; conditions: in vivo, 144 h; method in brief: as §6
[43] = Oral bioavailability in rat at 10 mg/kg administered with 0.4% HPMC; type: ADME, organism-based; conditions: in vivo; method in brief: as §4
Mus musculus [44] = test: Antialzheimer activity in B6C3F1 mouse assessed as reduction of amyloid beta-40 level in cortex at 10 mg/kg, po after 3 hrs; type: functional; set-up: scale not given: the % may be the effect or the level left; method in brief: as §1
Mus musculus [45] = test: Antialzheimer activity in B6C3F1 mouse assessed as reduction of amyloid beta-40 level in plasma at 10 mg/kg, po after 3 hrs; type: functional; set-up: scale not given: the % may be the effect or the level left; method in brief: as §1

Chain of Presenilin-2 (P49810 1-297 limits assumed): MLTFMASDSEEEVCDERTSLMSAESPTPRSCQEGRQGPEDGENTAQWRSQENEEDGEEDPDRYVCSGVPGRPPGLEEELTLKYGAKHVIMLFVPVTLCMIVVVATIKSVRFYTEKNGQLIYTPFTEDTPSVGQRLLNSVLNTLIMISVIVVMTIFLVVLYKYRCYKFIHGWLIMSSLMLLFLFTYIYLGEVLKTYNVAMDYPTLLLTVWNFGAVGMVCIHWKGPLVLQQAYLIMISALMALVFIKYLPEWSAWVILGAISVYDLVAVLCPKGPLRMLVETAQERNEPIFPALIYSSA
Chain of Presenilin-2 (P49810 298-448 limits assumed): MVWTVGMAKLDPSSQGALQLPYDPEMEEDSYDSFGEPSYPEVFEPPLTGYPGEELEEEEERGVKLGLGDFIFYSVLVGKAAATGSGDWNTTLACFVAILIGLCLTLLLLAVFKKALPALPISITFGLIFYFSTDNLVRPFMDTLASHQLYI

SMILES: CCS(=O)(=O)CC[C@@H]1OCC[C@@]2(S(=O)(=O)c3ccc(Cl)cc3)c3c(F)ccc(F)c3OC[C@@H]12
- pIC50 (Presenilin-1 [1]): 8.52
- Ratio IC50 [2]: 26
- pIC50 (Presenilin-2): 8.70
- Activity (Mus musculus [3]): 60%
- pIC50 (Presenilin-1 [4]): 8.30
- Activity (Mus musculus [5]): 79%

SMILES: CCNC(=O)OCC[C@@H]1OCC[C@@]2(S(=O)(=O)c3ccc(Cl)cc3)c3c(F)ccc(F)c3OC[C@@H]12 (racemic)
- pIC50 (Presenilin-1 [1]): 7.62
- pIC50 (Presenilin-2): 7.70
- pIC50 (Presenilin-1 [4]): 7.32

SMILES: CNC(=O)OCC[C@@H]1OCC[C@@]2(S(=O)(=O)c3ccc(Cl)cc3)c3c(F)ccc(F)c3OC[C@@H]12 (racemic)
- pIC50 (Presenilin-1 [1]): 8.10
- Ratio IC50 [2]: 3
- pIC50 (Presenilin-2): 8.22
- pIC50 (Presenilin-1 [4]): 8.10

More lines, main results first:

- Vd [6]: 5.4 L/kg
- Cmax [7]: 2740 nM
- Tmax [8]: 1.7 h
- bioavailability [10]: 86%
- pIC50 (Presenilin-1 [1]): 8.89
- Cmax [11]: 240 nM
- AUC(0-inf) [13]: 1 µM·h
- AUC(0-inf) [14]: 8.9 µM·h
- Tmax [15]: 2 h
- half-life [16]: 4.6 h
- half-life [17]: 1.1 h
- Tmax [18]: 0.3 h
- clearance [19]: 69 mL/min/kg
- Ratio IC50 [2]: 25
- Vd [22]: 3.1 L/kg
- pIC50 (Presenilin-2): 9.00
- bioavailability [24]: 29%
- Vd [25]: 3.4 L/kg
- half-life [26]: 1 h
- Cmax [27]: 1390 nM
- pIC50 (Presenilin-1 [28]): 7.34
- bioavailability [29]: 45%
- clearance [31]: 20.8 mL/min/kg
- half-life [32]: 23.9 h
- AUC(0-inf) [33]: 1.4 µM·h
- clearance [34]: 1.7 mL/min/kg
- AUC(0-inf) [35]: 85.6 µM·h
- clearance [36]: 8.2 mL/min/kg
- pIC50 (Presenilin-1 [4]): 8.40
- Vd [38]: 1.9 L/kg
- Cmax [39]: 650 nM
- Tmax [41]: 0.7 h
- bioavailability [43]: 6.4%
SMILES: CS(=O)(=O)CC[C@@H]1OCC[C@@]2(S(=O)(=O)c3ccc(Cl)cc3)c3c(F)ccc(F)c3OC[C@@H]12
- ED50 (Mus musculus [9]): 0.4 mg/kg
- ED50 (Mus musculus [12]): 0.4 mg/kg
- Activity (Canis familiaris [20]): Active
- ED50 (Mus musculus [21]): 0.5 mg/kg
- Activity (Mus musculus [23]): Non-toxic
- ED50 (Mus musculus [30]): 0.3 mg/kg
- Activity (Mus musculus [3]): 89%
- Activity (Canis familiaris [37]): Active
- Activity (Canis familiaris [40]): Active
- Activity (Mus musculus [42]): Non-toxic
- Activity (Mus musculus [5]): 78%

- pIC50 (Presenilin-1 [1]): 6.42
SMILES: CS(=O)(=O)CC[C@H]1OCC[C@]2(S(=O)(=O)c3ccc(Cl)cc3)c3c(F)ccc(F)c3OC[C@H]12

- pIC50 (Presenilin-1 [1]): 8.22
- pIC50 (Presenilin-2): 8.52
- pIC50 (Presenilin-1 [4]): 8.10
SMILES: CC(C)S(=O)(=O)CC[C@@H]1OCC[C@@]2(S(=O)(=O)c3ccc(Cl)cc3)c3c(F)ccc(F)c3OC[C@@H]12
- Activity (Mus musculus [44]): 58%
- Activity (Mus musculus [45]): 2%
